# A selection: hits, their analogues and other compounds. The true share with any hit is near 3.4%.
# PKD1 inh = PKD1 (human) kinase inhibition; Q15139; PKD1 kinase fluorescence polarization assay; inhibition, % (no concentration beside the values); 200,000 compounds, 0.056% hits; AID 797; in the data active means inhibition above about 50%
# p97 ATPase inh = blocks human p97 ATPase activity; P55072; recombinant p97 ATPase, Kinase-Glo ATP luminescence, 3 h; inhibition, % at 8 µM; 220,000 compounds, 0.42% hits; AID 1481; in the data active means inhibition above about 15%;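 further: 0% = DMSO vehicle and 100% = wells lacking enzyme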
# Target sequence (P55072 whole entry, looked up): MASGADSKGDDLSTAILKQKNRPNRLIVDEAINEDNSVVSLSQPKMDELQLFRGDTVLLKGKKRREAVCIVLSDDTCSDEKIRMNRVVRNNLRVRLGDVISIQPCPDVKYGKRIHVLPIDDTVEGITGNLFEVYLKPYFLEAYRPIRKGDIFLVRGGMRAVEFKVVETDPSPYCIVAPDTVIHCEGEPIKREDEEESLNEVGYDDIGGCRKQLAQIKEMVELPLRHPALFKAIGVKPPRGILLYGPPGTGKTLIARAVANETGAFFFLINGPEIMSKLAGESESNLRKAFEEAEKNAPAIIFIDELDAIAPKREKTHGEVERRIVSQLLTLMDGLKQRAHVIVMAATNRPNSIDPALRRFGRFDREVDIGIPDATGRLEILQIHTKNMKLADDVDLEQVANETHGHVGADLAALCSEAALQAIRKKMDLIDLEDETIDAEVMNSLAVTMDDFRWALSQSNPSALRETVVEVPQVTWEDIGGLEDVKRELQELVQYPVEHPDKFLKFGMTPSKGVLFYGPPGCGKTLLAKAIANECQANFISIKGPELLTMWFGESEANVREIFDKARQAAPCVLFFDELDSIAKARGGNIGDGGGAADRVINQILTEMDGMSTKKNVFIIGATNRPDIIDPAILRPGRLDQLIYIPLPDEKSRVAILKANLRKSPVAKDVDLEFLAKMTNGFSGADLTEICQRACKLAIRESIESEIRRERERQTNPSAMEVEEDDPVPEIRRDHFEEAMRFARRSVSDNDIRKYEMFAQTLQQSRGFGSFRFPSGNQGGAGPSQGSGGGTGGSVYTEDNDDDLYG
# MDM2 E3 inh = inhibitors of human Mdm2 E3 ubiquitin ligase. Q00987. cell-based MDM2 ubiquitination luciferase reporter, 2 h; 0 = plate control, 100 = twice control, blank-subtracted. signal enhancement, % at 5 µM. 210,000 compounds, 0.11% hits. AID 1230;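 active means signal enhancement of 30% or more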;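 further: luminescence tracks abundance of the self-degrading MDM2-luciferase fusion protein; higher signal means inhibition of MDM2 E3 ligase activity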
#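 Assay system: stable mammalian line carrying autodegrading MDM2–luciferase fusion reporter; amount: 2000 cells seeded into each well; buffer or medium: DMEM; benchmarks: plate control and blank wells; signal: luciferase luminescence; timing: 2 h compound exposure at 37 °C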
# DTT redox prof = compounds producing H2O2 with reducing agent – biochemical, NIH compound library profiling, artefact control for MLSCN library redox annotation, primary screen; DTT-dependent redox cycling H2O2, phenol red/HRP absorbance; 100% = 100 µM peroxide control, 0% = buffer; activation, % at 10 µM; 200,000 compounds, 0.03% hits; AID 878;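 active means activation of at least 50% relative to the plate's high and low controls in the primary single-dose screen; inactive means activation below 50%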;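 further: compound incubated with DTT at 0.8 mM final as the reducing agent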
# Cl transport mod = modulates chloride dependent transport by human KCC2 | Q9H2X9 | B-score of Tl+ flux slope (higher = more flux/activation; lower = inhibition) at 10 µM | KCC2 cells, thallium flux FluoZin-2 fluorescence | 190,000 compounds, 2.2% hits;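 active means thallium flux slope and its plate-corrected score both differing from the plate sample mean at a set confidence after two filtering rounds, in either direction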;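 further: slope of fluorescence scaled to starting intensity during 10 to 20 s after thallium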
# ROMK mod = modulators of human ROMK potassium channel. P48048. Tet-inducible ROMK, thallium flux fluorescence; actives lie on both sides. B-score at 10 µM. 130,000 compounds, 2% hits. AID 1918;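 active means signal ratio slope over the read window, or its plate-corrected B-score, at least 3 SD from the plate mean, either direction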;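 further: B-score of the F/F0 ratio slope over 7 to 12 s after thallium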
# KCC2 sec1 = confirmation of human KCC2 transport modulators; HEK293-KCC2, thallium flux, FluoZin2 fluorescence; stronger effect = higher value; normalised thallium flux (F/F0 slope) at 10 µM; 3,700 compounds, 15% hits; shares compounds with Cl transport mod;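 active means thallium flux slope above the same plate's solvent-only control mean plus 3 SD; inconclusive means the two replicate wells disagree; inactive means no significant difference from solvent-only control wells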
# KCC2 bumet counter = thallium flux despite bumetanide block in KCC2 cells, secondary assay 3. HEK293-KCC2 + bumetanide/ouabain, thallium flux FluoZin2; stronger effect = higher value. normalized thallium flux at 10 µM. 3,700 compounds, 49% hits. shares compounds with Cl transport mod;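 active means thallium entry rate above the same plate's blocked-transporter control wells by more than 3 SD; inconclusive means the two repeat wells disagree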;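 further: raw slope of fluorescence over initial fluorescence between 10 and 20 s after thallium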
# KCC2 sec2 = confirmation of human KCC2 transport modulators; shares compounds with Cl transport mod; HEK293-KCC2, thallium flux FluoZin2 fluorescence; actives lie on both sides; F/F0 rise rate, 10–20 s post-thallium; normalized thallium flux at 10 µM; 3,700 compounds, 23% hits; AID 1715;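 active means thallium flux slope more than 3 SD above or below the plate's solvent-only control mean, mostly below; inconclusive means the two repeat wells disagreed; inactive means no significant shift from solvent-only controls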;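 further: raw slope with 0.1% DMSO as baseline and bumetanide as block control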
# HEK293 Tl flux = parental HEK flux effect, counter-screen; shares compounds with Cl transport mod; HEK293 parental cells, thallium flux FluoZin2, ouabain; baseline-ratio fluorescence slope, 10–20 s after thallium; thallium flux rate (normalised fluorescence) at 10 µM; 3,700 compounds, 46% hits;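 active means thallium flux rate significantly above the same plate's solvent-only control wells, beyond their mean plus 3 SD; inconclusive means the two replicate wells gave conflicting results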
# KCC2 ouabain = modulates human KCC2 on retest with ouabain; shares compounds with Cl transport mod; HEK293-KCC2, thallium flux FluoZin2 fluorescence; bidirectional: low = inhibitor, high = activator; raw Tl+ flux slope (below DMSO = inhibition, above = activation) at 10 µM; 3,700 compounds, 48% hits; AID 1717;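 active means thallium flux slope beyond 3 SD from same-plate DMSO control mean in most replicates, usually higher, sometimes lower; inconclusive means repeat tests gave conflicting results; inactive means no significant difference from controls in most replicates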;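 further: slope of initial-normalized fluorescence between seconds 10 and 20 after thallium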
# HEK counter2 = counter-screen for KCC2 modulators: effect in parental HEK293 cells | shares compounds with Cl transport mod | thallium flux FluoZin-2 fluorescence slope | thallium flux slope at 10 µM | 3,700 compounds, 33% hits | AID 1718;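 active means thallium flux slope above the same plate's solvent-control mean plus 3 SD in both duplicate wells; inconclusive means duplicate wells that disagreed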;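 further: run without ouabain in cells lacking the KCC2 cotransporter; slope of fluorescence scaled to its starting value between 10 and 20 s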
# Numbers without * were called inactive; ? = inconclusive; / = no result shown.
SMILES,PKD1 inh,p97 ATPase inh,MDM2 E3 inh,DTT redox prof,Cl transport mod,ROMK mod,KCC2 sec1,KCC2 bumet counter,KCC2 sec2,HEK293 Tl flux,KCC2 ouabain,HEK counter2
CCOc1ccc(N2C(=O)CS/C2=N/NC(=O)COc2ccc3ccccc3c2)cc1,3,-2,-4,-6,-5*,/,0.0087,0.006,0.029*,0.0045,0.016*,0.011
O=C(NC(=S)N1CCCCCC1)c1ccccc1Cl,0,2,5,0,23*,0.31,0.025*,0.054*,0.038,0.024*,0.048*,0.014*
COc1ccccc1C1C=C(c2ccc(Cl)cc2)Nc2nc(NS(C)(=O)=O)nn21 (centres undefined),-10,4,-7,1,0.8,/,/,/,/,/,/,/
O=C(Cc1ccccc1)NNC(=S)NC(=O)c1cccs1,/,6,-7,/,6.8*,/,0.0049,0.014*,0.033,0.015*,?,0.018*
COC(=O)c1ccc(CSc2nnnn2Cc2ccccc2)cc1,7,-2,-8,2,-1.4,-0.28,/,/,/,/,/,/
CCc1ccc(NC(=O)Cn2nnc(-c3ccc(C)cc3-n3cnnn3)n2)cc1,/,2,/,/,/,/,/,/,/,/,/,/
CCOC(=O)C(=CNc1cccc(C)c1C)C(=O)OCC,-8,-3,3,-6,-2,-0.31,/,/,/,/,/,/
Cc1ccc(C(=O)c2cc([N+](=O)[O-])ccc2N2CCOCC2)cc1,-10,-5,5,-1,-0.97,/,/,/,/,/,/,/
Cc1cc(C)c2cc(C#N)c(SCC(=O)NCc3ccco3)nc2c1,-2,0,-13,0,-0.38,-0.069,/,/,/,/,/,/
CC1CCCCC1NC(=S)NC(=O)c1cccs1 (centres undefined),/,3,/,/,117*,/,0.027*,0.14*,0.032,0.058*,0.064*,0.017*
CC(=O)n1cc([C@@H]2C=C(C(=O)Nc3ccccc3)O[C@H](OCc3ccc(CO)cc3)C2)c2ccccc21,3,2,/,0,-1.6,/,/,/,/,/,/,/
COc1ccc(C(=O)NNC(=S)NC(=O)C(C)(C)C)cc1,-5,4,-6,-2,24*,-0.23,0.024*,0.036*,?,0.043*,0.042*,0.014*
Cc1ccc(-n2c(-c3ccco3)n[nH]c2=S)cc1,-1,6,-5,-1,0.87,0.48,/,/,/,/,/,/
CCn1c(SCC(N)=O)nnc1-c1ccc(S(=O)(=O)N2CCN(C)CC2)cc1,-1,2,-5,0,3.7*,0.53,0.0094,0.0073,0.035,?,0.023,?
COc1ccc(-c2csc(NC(=O)c3cccs3)c2C(=O)O)cc1OC,-1,9,5,-1,-3.7*,/,0.0076,0.0065,0.036,0.0036,0.016*,0.012
O=C(c1cnn2c(C(F)(F)F)cc(-c3ccccc3)nc12)N1CCOCC1,-11,2,-11,-1,0.012,/,/,/,/,/,/,/
COCC(=O)Nc1nc2ccccc2s1,-1,2,1,0,0.7,1.1,/,/,/,/,/,/
CC1=C(C(=O)OCc2ccccc2)C(c2ccco2)C2=C(CC(C)(C)CC2=O)N1 (centres undefined),-15,-1,-13,4,-4.3*,-2.9,?,0.0052,0.029,0.0062,0.05*,?
O=C(c1ccccc1NS(=O)(=O)c1ccc(Cl)cc1)N1CCc2ccccc21,0,-1,-7,0,6.1*,/,0.011,0.044*,0.03,0.013*,0.054*,0.011*
CCC(=O)N1CCN(c2ccccc2NC(=O)COc2ccccc2Cl)CC1,4,-18,-6,1,/,/,0.0079,?,0.037,?,0.019,0.01
CC(C)(C)c1[nH]nc2c1C(c1ccsc1)C(C#N)=C(N)O2 (centres undefined),-1,-1,-5,0,-1.1,0.35,/,/,/,/,/,/
Cn1nnnc1SCCNCc1ccncc1,-5,3,-16,2,/,/,0.0093,0.0072,0.03,?,0.021,0.0095
COc1ccccc1-c1cc(C(=O)N/N=C/c2sccc2C)c2ccccc2n1,-3,6,7,-4,-0.0056,-0.22,/,/,/,/,/,/
Cc1cccc2sc(NNC(=O)C3COc4ccccc4O3)nc12 (centres undefined),-2,3,/,1,10*,-2.2,0.009,0.043*,0.033,0.017*,0.035*,0.015*
Cc1ccc(-c2oc3ccccc3c(=O)c2O)cc1,-2,-4,-2,-2,106*,/,0.0099*,0.1*,0.081*,0.095*,0.097*,0.08*
SMILES,PKD1 inh,p97 ATPase inh,MDM2 E3 inh,DTT redox prof,Cl transport mod,ROMK mod,KCC2 sec1,KCC2 bumet counter,KCC2 sec2,HEK293 Tl flux,KCC2 ouabain,HEK counter2
CCOCCCn1c(=S)[nH]c2cc(C(=O)NCCN(CC)CC)ccc2c1=O,-10,0,-5,1,0.65,-0.1,/,/,/,/,/,/
Cc1nnc(NCc2n[nH]c(=O)c3ccccc23)c2ccccc12,-11,2,9,0,1,0.94,/,/,/,/,/,/
O=C(COC(=O)CC12CC3CC(CC(C3)C1)C2)Nc1cccnc1Cl,-5,-5,-3,-1,0.19,0.91,/,/,/,/,/,/
CCOc1ccc(N(CCCCO)C(=S)NC(=O)c2ccc(C)c(Br)c2)cc1,2,-2,-11,0,13*,/,0.0076,0.049*,0.044*,0.029*,0.046*,0.033*
O=CN1CCN(C(=O)CN2C(=O)c3ccccc3C2=O)CC1,6,0,-14,1,6.3*,-0.44,0.0059,?,0.027,0.0081,0.018,0.01
c1ccc(-c2cn3nc4c(nc3n2)CCCC4)cc1,17,0,-9,4,-4.5*,-2.4,0.0076,0.005,0.026*,?,0.016*,0.0081*
COc1cc(/C=C/C(=O)OCC(=O)Nc2ccc(NC(C)=O)cc2)cc(S(=O)(=O)N2CCc3ccccc32)c1OC,3,8,3,0,-0.16,-0.35,/,/,/,/,/,/
CN(C)S(=O)(=O)c1cccc(NC(=O)COC(=O)/C=C/c2ccc(Br)o2)c1,/,-1,-6,/,-1.5,/,/,/,/,/,/,/
COc1ccc(C(=O)NC(=S)NNC(=O)COc2ccccc2)cc1,-3,0,-19,0,35*,1.1,0.023*,0.072*,?,0.036*,0.051*,0.021*
